Assay results reported in ChEMBL document CHEMBL3616442, “Unconventional Knoevenagel-type indoles: Synthesis and cell-based studies for the identification of pro-apoptotic agents” (Eur J Med Chem, 2015).

What was measured:
[1] = system: SK-OV-3; test: Growth inhibition of human SKOV3 cells after 48 hrs by sulforhodamine B assay; type: functional; settings: SK-OV-3, 48 h
[2] = system: SNB-19; test: Growth inhibition of human SNB19 cells after 48 hrs by sulforhodamine B assay; type: functional; settings: SNB-19, 48 h
[3] = system: SR; test: Growth inhibition of human SR cells after 48 hrs by sulforhodamine B assay; type: functional
[4] = system: ACHN; test: Growth inhibition of human ACHN cells after 48 hrs by sulforhodamine B assay; type: functional
Summary of the method: (§1)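 NCI 60-cell-line screen. Compounds tested at five 10-fold dilutions from 10^-4 to 10^-8 M. Cells exposed for the last 48 h of a 72 h incubation, growth estimated by sulforhodamine B protein assay. GI50 is the concentration giving 50% growth inhibition. Values beyond the tested range are expressed as greater or lesser than the extreme concentration.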

[5] = system: PC-3; test: Growth inhibition of human PC3 cells after 48 hrs by sulforhodamine B assay; type: functional; settings: PC-3, 48 h
[6] = Growth inhibition of human HOP92 cells after 48 hrs by sulforhodamine B assay; type: functional; settings: HOP-92, 48 h; summary of the method: as §1
[7] = system: SN12C; test: Growth inhibition of human SN12C cells after 48 hrs by sulforhodamine B assay; type: functional
[8] = system: KM12; test: Growth inhibition of human KM12 cells after 48 hrs by sulforhodamine B assay; type: functional; settings: KM12, 48 h; summary of the method: as §1
[9] = Growth inhibition of human SF295 cells after 48 hrs by sulforhodamine B assay; type: functional; settings: SF-295, 48 h
[10] = system: UACC-257; test: Growth inhibition of human UACC257 cells after 48 hrs by sulforhodamine B assay; type: functional; settings: UACC-257, 48 h
[11] = system: CAKI-1; test: Growth inhibition of human CAKI-1 cells after 48 hrs by sulforhodamine B assay; type: functional; settings: CAKI-1, 48 h; summary of the method: as §1
[12] = Growth inhibition of human LOXIMVI cells after 48 hrs by sulforhodamine B assay; type: functional; settings: LOX IMVI; summary of the method: as §1
[13] = Growth inhibition of human Hs 578T cells after 48 hrs by sulforhodamine B assay; type: functional; summary of the method: as §1
[14] = system: HCT-116; test: Growth inhibition of human HCT116 cells after 48 hrs by sulforhodamine B assay; type: functional; settings: HCT-116, 48 h; summary of the method: as §1
[15] = system: MCF7; test: Growth inhibition of human MCF7 cells after 48 hrs by sulforhodamine B assay; type: functional; settings: MCF7, 48 h; summary of the method: as §1
[16] = system: A549; test: Growth inhibition of human A549 cells after 48 hrs by sulforhodamine B assay; type: functional; settings: A549, 48 h; summary of the method: as §1
[17] = system: MDA-MB-435; test: Growth inhibition of human MDA-MB-435 cells after 48 hrs by sulforhodamine B assay; type: functional; settings: MDA-MB-435, 48 h; summary of the method: as §1
[18] = system: OVCAR-3; test: Growth inhibition of human OVCAR3 cells after 48 hrs by sulforhodamine B assay; type: functional; settings: OVCAR-3, 48 h; summary of the method: as §1
[19] = Growth inhibition of human RPMI8226 cells after 48 hrs by sulforhodamine B assay; type: functional; settings: RPMI-8226, 48 h
[20] = system: MDA-MB-231; test: Growth inhibition of human MDA-MB-231 cells after 48 hrs by sulforhodamine B assay; type: functional; settings: MDA-MB-231, 48 h; summary of the method: as §1
[21] = system: NCI-H322M; test: Growth inhibition of human NCI-H322M cells after 48 hrs by sulforhodamine B assay; type: functional; summary of the method: as §1
[22] = system: UACC-62; test: Growth inhibition of human UACC62 cells after 48 hrs by sulforhodamine B assay; type: functional; settings: UACC-62, 48 h
[23] = system: NCI-H460; test: Growth inhibition of human NCI-H460 cells after 48 hrs by sulforhodamine B assay; type: functional; settings: NCI-H460, 48 h; summary of the method: as §1
[24] = Growth inhibition of human RXF393 cells after 48 hrs by sulforhodamine B assay; type: functional; settings: RXF 393, 48 h
[25] = system: SNB-75; test: Growth inhibition of human SNB75 cells after 48 hrs by sulforhodamine B assay; type: functional; settings: SNB-75, 48 h
[26] = system: NCI-H23; test: Growth inhibition of human NCI-H23 cells after 48 hrs by sulforhodamine B assay; type: functional; settings: NCI-H23, 48 h; summary of the method: as §1
[27] = system: NCI-H226; test: Growth inhibition of human NCI-H226 cells after 48 hrs by sulforhodamine B assay; type: functional; settings: NCI-H226, 48 h; summary of the method: as §1
[28] = system: T47D; test: Growth inhibition of human T47D cells after 48 hrs by sulforhodamine B assay; type: functional
[29] = system: MT4; test: Antiproliferative activity against human MT4 cells after 96 hrs by MTT assay; type: functional, cell-based; settings: MT4, 96 h
Summary of the method: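 Exponentially growing MT-4 cells (CD4+ human T-cells carrying integrated HTLV-1 genome), seeded at 1×10^5 cells/mL in RPMI-1640 with 10% FCS and antibiotics. Serial dilutions of compound (DMSO stock 100 mM, diluted in medium), 37 °C, 5% CO₂, 96 h. Viability read by MTT. 50% inhibition versus untreated controls by linear regression. Mean ± SD of three independent determinations.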

[30] = Growth inhibition of human MOLT4 cells after 48 hrs by sulforhodamine B assay; type: functional; settings: MOLT-4, 48 h; summary of the method: as §1
[31] = system: 786-0; test: Growth inhibition of human 786-0 cells after 48 hrs by sulforhodamine B assay; type: functional; settings: 786-0, 48 h; summary of the method: as §1
[32] = Growth inhibition of human EKVX cells after 48 hrs by sulforhodamine B assay; type: functional; summary of the method: as §1
[33] = Growth inhibition of human COLO205 cells after 48 hrs by sulforhodamine B assay; type: functional; settings: COLO 205, 48 h; summary of the method: as §1
[34] = system: OVCAR-4; test: Growth inhibition of human OVCAR4 cells after 48 hrs by sulforhodamine B assay; type: functional; settings: OVCAR-4, 48 h; summary of the method: as §1
[35] = Growth inhibition of human HCC2998 cells after 48 hrs by sulforhodamine B assay; type: functional; settings: HCC 2998, 48 h; summary of the method: as §1
[36] = system: M14; test: Growth inhibition of human M14 cells after 48 hrs by sulforhodamine B assay; type: functional; settings: M14, 48 h; summary of the method: as §1
[37] = system: SW-620; test: Growth inhibition of human SW620 cells after 48 hrs by sulforhodamine B assay; type: functional; settings: SW-620, 48 h
[38] = Growth inhibition of human BT549 cells after 48 hrs by sulforhodamine B assay; type: functional; settings: BT-549, 48 h; summary of the method: as §1
[39] = Growth inhibition of human SF539 cells after 48 hrs by sulforhodamine B assay; type: functional; settings: SF-539, 48 h
[40] = system: NCI-H522; test: Growth inhibition of human NCI-H522 cells after 48 hrs by sulforhodamine B assay; type: functional; settings: NCI-H522, 48 h; summary of the method: as §1
[41] = system: HT-29; test: Growth inhibition of human HT-29 cells after 48 hrs by sulforhodamine B assay; type: functional; settings: HT-29, 48 h; summary of the method: as §1
[42] = Growth inhibition of human NCI-ADR-RES cells after 48 hrs by sulforhodamine B assay; type: functional; summary of the method: as §1
[43] = system: SF-268; test: Growth inhibition of human SF268 cells after 48 hrs by sulforhodamine B assay; type: functional; settings: SF-268, 48 h
[44] = system: U-251; test: Growth inhibition of human U251 cells after 48 hrs by sulforhodamine B assay; type: functional; settings: U-251, 48 h
[45] = system: SK-MEL-28; test: Growth inhibition of human SK-MEL-28 cells after 48 hrs by sulforhodamine B assay; type: functional; settings: SK-MEL-28, 48 h
[46] = system: UO-31; test: Growth inhibition of human UO31 cells after 48 hrs by sulforhodamine B assay; type: functional; settings: UO-31, 48 h
[47] = system: HOP-62; test: Growth inhibition of human HOP62 cells after 48 hrs by sulforhodamine B assay; type: functional; settings: HOP-62, 48 h; summary of the method: as §1
[48] = system: SK-MEL-2; test: Growth inhibition of human SK-MEL-2 cells after 48 hrs by sulforhodamine B assay; type: functional; settings: SK-MEL-2, 48 h
[49] = system: OVCAR-5; test: Growth inhibition of human OVCAR5 cells after 48 hrs by sulforhodamine B assay; type: functional; settings: OVCAR-5, 48 h
[50] = system: A498; test: Growth inhibition of human A498 cells after 48 hrs by sulforhodamine B assay; type: functional; settings: A498, 48 h; summary of the method: as §1
[51] = system: TK-10; test: Growth inhibition of human TK10 cells after 48 hrs by sulforhodamine B assay; type: functional; settings: TK-10, 48 h
[52] = system: IGROV-1; test: Growth inhibition of human IGROV1 cells after 48 hrs by sulforhodamine B assay; type: functional; settings: IGROV-1, 48 h; summary of the method: as §1
[53] = system: MDA-MB-468; test: Growth inhibition of human MDA-MB-468 cells after 48 hrs by sulforhodamine B assay; type: functional; settings: MDA-MB-468, 48 h; summary of the method: as §1
[54] = system: OVCAR-8; test: Growth inhibition of human OVCAR8 cells after 48 hrs by sulforhodamine B assay; type: functional; settings: OVCAR-8, 48 h
[55] = system: HCT-15; test: Growth inhibition of human HCT15 cells after 48 hrs by sulforhodamine B assay; type: functional; settings: HCT-15, 48 h; summary of the method: as §1
[56] = system: DU-145; test: Growth inhibition of human DU145 cells after 48 hrs by sulforhodamine B assay; type: functional; settings: DU-145, 48 h; summary of the method: as §1
[57] = system: Malme-3M; test: Growth inhibition of human MALME-3M cells after 48 hrs by sulforhodamine B assay; type: functional; summary of the method: as §1

Work on `COC(=O)/C(=C\c1c(C)[nH]c2ccccc12)S(=O)(=O)c1ccccc1` yielded a GI50 [1] of 9.3 µM, a GI50 [2] of 7.6 µM and a GI50 [3] of 1.1 µM. The GI50 [4] was 5.5 µM, the GI50 [5] was 5.6 µM and the GI50 [6] was 4.1 µM. For the same compound, the GI50 [7] was 2.6 µM, the GI50 [8] was 2.4 µM and the GI50 [9] was 3.1 µM. It also gave a GI50 [10] of 7 µM, a GI50 [11] of 3.3 µM and a GI50 [12] of 2 µM. The GI50 [13] was 2.9 µM, the GI50 [14] was 3.8 µM and the GI50 [15] was 2.8 µM. For the same compound, the GI50 [16] was 4.9 µM, the GI50 [17] was 2.9 µM and the GI50 [18] was 2.7 µM. For the same compound, the GI50 [19] was 3.2 µM, the GI50 [20] was 2.7 µM and the GI50 [21] was 8.8 µM. The GI50 [22] was 2.8 µM, the GI50 [23] was 3 µM and the GI50 [24] was 3.6 µM. The GI50 [25] was 3.1 µM, the GI50 [26] was 4.8 µM and the GI50 [27] was 4.3 µM. The GI50 [28] was 3.2 µM, the EC50 [29] was 31 µM and the GI50 [30] was 1.9 µM. The GI50 [31] was 8.2 µM, the GI50 [32] was 5 µM and the GI50 [33] was 7.5 µM. The GI50 [34] was 5.7 µM, the GI50 [35] was 4.9 µM and the GI50 [36] was 4.4 µM. For the same compound, the GI50 [37] was 5.2 µM, the GI50 [38] was 5.4 µM and the GI50 [39] was 3.4 µM. The GI50 [40] was 3.2 µM, the GI50 [41] was 5.2 µM and the GI50 [42] was 4.2 µM. It also gave a GI50 [43] of 3.3 µM, a GI50 [44] of 3.4 µM and a GI50 [45] of 5.8 µM. It also gave a GI50 [46] of 4.4 µM, a GI50 [47] of 7.7 µM and a GI50 [48] of 10.6 µM. It also gave a GI50 [49] of 17.4 µM, a GI50 [50] of 5.5 µM and a GI50 [51] of 8.1 µM. The GI50 [52] was 1.5 µM, the GI50 [53] was 6.3 µM and the GI50 [54] was 3.9 µM. The GI50 [55] was 3.1 µM, the GI50 [56] was 2.9 µM and the GI50 [57] was 7.3 µM.
